Assays:
CCRF-CEM [1] = test: In vitro cytotoxicity against CEM cells; type: functional, cell-based, Homo sapiens
[2] = system: Human immunodeficiency virus 1; test: Antiviral activity against Immunodeficiency virus type-1 (HIV-1) in peripheral blood mononuclear cells; type: functional, organism-based
In short: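 HIV-1 infection of human peripheral blood mononuclear (PBM) cells; EC50 reported in µM.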

Hepatitis B virus = test: Antiviral activity against Hepatitis B virus (HBV) in 2.2.15 cells; type: functional, organism-based; settings: HepG2 2.2.15
[3] = In vitro cytotoxicity against PBM cells; type: functional, cell-based, Homo sapiens
Vero [4] = test: (§1) In vitro cytotoxicity against Vero cells; type: functional, cell-based, Chlorocebus sabaeus
[5] = system: Human immunodeficiency virus 1; test: (§2) Anti HIV activity against cloned FTC-sensitive mutant xxBRU HIV-1; type: functional, organism-based
[6] = system: Human immunodeficiency virus 1; test: (§3) Anti HIV activity against cloned FTC/3TC-resistant mutant M184V HIV-1; type: functional, organism-based
[7] = system: Human immunodeficiency virus 1; test: as §2; type: functional
[8] = system: Human immunodeficiency virus 1; test: as §3; type: functional
[9] = Fold increase expressed as ratio of EC50 from M184V virus to that from xxBRU virus; type: functional
[10] = Fold increase expressed as ratio of EC90 from M184V virus to that from xxBRU virus; type: functional
CCRF-CEM [11] = test: In vitro cytotoxicity againstCEM cells; type: functional, cell-based; settings: Homo sapiens
Vero [12] = test: as §1; type: functional, cell-based; settings: Chlorocebus sabaeus

| SMILES | IC50 (CCRF-CEM [1]; Homo sapiens, CCRF-CEM) [µM] | EC50 ([2]; Human immunodeficiency virus 1) [µM] | EC50 (Hepatitis B virus) [µM] | IC50 ([3]; Homo sapiens, PBMC) [µM] | IC50 (Vero [4]; Chlorocebus sabaeus, Vero) [µM] | EC50 [2] [µM] | other results |
| --- | --- | --- | --- | --- | --- | --- | --- |
| O=c1ccn([C@@H]2C[Se][C@@H](CO)O2)c(=O)[nH]1 | > 100 | 101 | > 10 | > 100 | > 100 |  |  |
| Nc1nc(=O)n([C@@H]2C[Se][C@@H](CO)O2)cc1F (stereo in doubt; (+)) |  |  |  |  |  | 95.3 |  |
| Nc1nc(=O)n([C@@H]2C[Se][C@@H](CO)O2)cc1F (stereo in doubt; 10d) |  |  | > 10 |  |  | 57.1 |  |
| Nc1ncnc2c1ncn2[C@H]1C[Se][C@@H](CO)O1 | > 100 | > 50 | > 10 | > 100 | > 100 |  |  |
| Cc1cn([C@H]2C[Se][C@@H](CO)O2)c(=O)[nH]c1=O | > 100 | > 10 | > 10 | > 100 | > 100 |  |  |
| OC[C@H]1O[C@H](n2cnc3c(O)ncnc32)C[Se]1 | > 100 | > 100 | > 10 | > 100 | > 100 |  |  |
| Nc1ccn([C@H]2C[Se][C@@H](CO)O2)c(=O)n1 (stereo in doubt; 9c) | > 100 |  | 1.2 | > 100 | > 100 | 2.7 | EC50 [5]: 1.84 µM; EC50 [6]: 108 µM; EC90 [7]: 6.9 µM; EC90 [8]: 337 µM; FI [9]: 59; FI [10]: 49 |
| Nc1ccn([C@@H]2CS[C@H](CO)O2)c(=O)n1 [LAMIVUDINE] | > 100 | 0.07 | 0.008 | > 100 | > 100 |  |  |
| Nc1nc(=O)n([C@H]2C[Se][C@@H](CO)O2)cc1F (racemic) | > 100 |  | 1.2 | > 100 | > 100 | 0.73 |  |
| Nc1ncnc2c1ncn2[C@@H]1C[Se][C@@H](CO)O1 | > 100 | > 100 | > 10 | > 100 | > 100 |  |  |
| Nc1ccn([C@H]2C[Se][C@@H](CO)O2)c(=O)n1 (stereo in doubt; (-)) |  |  |  |  |  | 0.9 | EC50 [5]: 0.11 µM; EC50 [6]: > 50 µM; EC90 [7]: 0.95 µM; EC90 [8]: > 50 µM; FI [9]: >455; FI [10]: >53 |
| Nc1ccn([C@@H]2C[Se][C@@H](CO)O2)c(=O)n1 | > 100 | > 100 |  | > 100 | > 100 |  |  |
| Nc1nc(=O)n([C@H]2C[Se][C@@H](CO)O2)cc1F (stereo in doubt; (+)) |  |  |  |  |  | 41.9 |  |
| Cc1cn([C@@H]2C[Se][C@@H](CO)O2)c(=O)[nH]c1=O | > 100 | > 100 | > 10 | > 100 | > 100 |  |  |
| Nc1ccn([C@H]2C[Se][C@@H](CO)O2)c(=O)n1 (stereo in doubt; (+)) |  |  |  |  |  | 3.4 | IC50 (CCRF-CEM [1]; ccrf-cem): 100 µM; EC50 [5]: 8.62 µM; EC50 [6]: 50 µM; EC90 [7]: 35.1 µM; EC90 [8]: 50 µM; IC50 ([3]; pbm): 100 µM; IC50 (Vero [4]; vero): 100 µM; FI [9]: >6; FI [10]: >1 |
| Nc1nc(=O)n([C@@H]2C[Se][C@@H](CO)O2)cc1F (stereo in doubt; (-)) | > 100 |  |  | > 100 | > 100 | 6.4 |  |
| OC[C@H]1O[C@@H](n2cnc3c(O)ncnc32)C[Se]1 | > 100 | > 100 | > 10 | > 100 | > 100 |  |  |
| O=c1ccn([C@H]2C[Se][C@@H](CO)O2)c(=O)[nH]1 |  | > 100 | > 10 | > 100 |  |  | IC50 (CCRF-CEM [11]): > 100 µM; IC50 (Vero [12]): > 100 µM |
| Nc1nc(O)c2ncn([C@H]3C[Se][C@@H](CO)O3)c2n1 | > 100 | 28.9 | > 10 | > 100 | > 100 |  |  |
| Nc1nc(O)c2ncn([C@@H]3C[Se][C@@H](CO)O3)c2n1 | > 100 | > 100 | > 10 | > 100 | > 100 |  |  |
| Nc1nc(=O)n([C@H]2C[Se][C@@H](CO)O2)cc1F (stereo in doubt; (-)) |  |  |  |  |  | 0.2 |  |
